ChEMBL document CHEMBL1143988, “11-(pyridinylphenyl)steroids--a new class of mixed-profile progesterone agonists/antagonists” (Bioorg Med Chem, 2008)

Columns and labels:
Assay type in all cases: functional, cell-based
[1] = molecular target: T1, Progesterone receptor (Homo sapiens, UniProt P06401); test: Agonist activity at human PRB expressed in CHO cells
T1 sequence (P06401 whole entry): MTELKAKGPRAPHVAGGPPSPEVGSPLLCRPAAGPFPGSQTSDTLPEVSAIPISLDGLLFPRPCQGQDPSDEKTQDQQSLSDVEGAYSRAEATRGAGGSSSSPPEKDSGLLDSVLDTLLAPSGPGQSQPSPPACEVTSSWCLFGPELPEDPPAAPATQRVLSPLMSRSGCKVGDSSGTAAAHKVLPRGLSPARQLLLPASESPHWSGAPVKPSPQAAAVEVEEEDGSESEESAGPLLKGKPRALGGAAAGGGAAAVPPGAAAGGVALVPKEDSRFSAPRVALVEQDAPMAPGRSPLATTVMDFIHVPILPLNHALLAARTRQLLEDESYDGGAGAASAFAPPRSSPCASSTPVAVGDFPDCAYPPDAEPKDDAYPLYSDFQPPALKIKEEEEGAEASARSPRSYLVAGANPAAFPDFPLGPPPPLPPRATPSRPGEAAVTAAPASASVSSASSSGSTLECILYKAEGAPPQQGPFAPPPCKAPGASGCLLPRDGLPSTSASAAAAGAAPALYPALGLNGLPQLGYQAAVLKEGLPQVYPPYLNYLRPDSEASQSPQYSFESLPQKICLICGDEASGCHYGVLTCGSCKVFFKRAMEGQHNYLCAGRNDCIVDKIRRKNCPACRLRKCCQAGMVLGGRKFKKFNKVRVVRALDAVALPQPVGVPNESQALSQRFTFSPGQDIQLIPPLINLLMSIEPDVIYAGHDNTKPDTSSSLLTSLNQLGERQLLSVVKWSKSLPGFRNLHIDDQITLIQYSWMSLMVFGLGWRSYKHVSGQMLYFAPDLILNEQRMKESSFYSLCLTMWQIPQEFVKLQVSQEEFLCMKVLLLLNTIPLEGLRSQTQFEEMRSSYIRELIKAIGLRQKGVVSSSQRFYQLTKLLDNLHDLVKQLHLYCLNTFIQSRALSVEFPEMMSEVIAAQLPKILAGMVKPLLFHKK

[2] = molecular target: T1, Progesterone receptor; test: Antagonist activity at human PRB expressed in CHO cells assessed as inhibition of Org 2058 induced-transactivation
Procedure, shortened: (§1)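 PR-B-mediated luciferase transactivation antagonist mode, run in the same setting as the agonist assay, with 0.1 nM Org 2058 as inducer; IC50 taken from inhibition of luciferase induction. Efficacy given relative to the antagonist Org 31710, whose effect is set to 100%.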

[3] = molecular target: T2, Progesterone receptor (Homo sapiens) (UniProt P06401); test: (§2) Antagonist activity at human PRB expressed in CHO cells assessed as inhibition of Org 2058 induced-transactivation relative to Org 31710; procedure, shortened: as §1
T2 sequence (whole entry): T1 sequence (P06401 whole entry)

[4] = molecular target: T2, Progesterone receptor (Homo sapiens); test: Agonist activity at human PRB expressed in CHO cells relative to Org 2058
[5] = molecular target: T1, Progesterone receptor; test: as §2; procedure, shortened: as §1

Row | SMILES | EC50 [1] [nM] | IC50 [2] [nM] | Efficacy [3] [%] | Efficacy [4] [%] | IC50 [5] [nM]
1 | C[C@@H]1C[C@H]2[C@@H]3CCC4=CC(=O)CCC4=C3[C@@H](c3ccc(-c4ccccn4)cc3)C[C@]2(C)[C@H]1C(=O)C1CC1 |  | 14.8 | 33 | 49 | 
2 | C=C1CCO[C@]12CC[C@H]1[C@@H]3CCC4=CC(=O)CCC4[C@H]3[C@@H](c3ccc(N(C)C)cc3)C[C@@]12C (stereo partly drawn) |  |  |  |  | 0.2
3 | C[C@@H]1C[C@H]2[C@@H]3CCC4=CC(=O)CCC4=C3[C@@H](c3ccc(-c4ccncc4)cc3)C[C@]2(C)[C@H]1C(=O)C1CC1 |  | 2.5 | 27 | 56 | 
4 | C[C@@H]1C[C@H]2[C@@H]3CCC4=CC(=O)CCC4=C3[C@@H](c3ccc(-c4ncccn4)cc3)C[C@]2(C)[C@H]1C(=O)C1CC1 |  | 3.25 | > 27 | 52 | 
5 | C[C@]12C[C@H](c3ccc(-c4cccnc4)cc3)C3=C4CCC(=O)C=C4CC[C@H]3[C@@H]1CC[C@@H]2C(=O)C1CC1 |  | 0.75 | 66 | 36 | 
6 | C[C@@H]1C[C@H]2[C@@H]3CCC4=CC(=O)CCC4=C3[C@@H](c3ccc(-c4cnc5ccccc5c4)cc3)C[C@]2(C)[C@H]1C(=O)C1CC1 |  | 3.14 | 24 | 50 | 
7 | C=C[C@@H]1C[C@H]2[C@@H]3CCC4=CC(=O)CCC4=C3[C@@H](c3ccc(-c4ccc(OC)nc4)cc3)C[C@]2(C)[C@H]1C(=O)C1CC1 |  | 0.98 | 45 | 41 | 
8 | C[C@@H]1C[C@H]2[C@@H]3CCC4=CC(=O)CCC4=C3[C@@H](c3ccc(-c4cnccn4)cc3)C[C@]2(C)[C@H]1C(=O)C1CC1 |  | 1.3 | 35 | 54 | 
9 | CC[C@@H]1C[C@H]2[C@@H]3CCC4=CC(=O)CCC4=C3[C@@H](c3ccc(-c4ccc(OC)nc4)cc3)C[C@]2(C)[C@H]1C(=O)C1CC1 |  | 7.89 | 52 | 42 | 
10 | CN(C)c1ccc([C@H]2C[C@@]3(C)[C@@H](CC[C@@]34CCCC4=O)[C@@H]3CCC4=CC(=O)CCC4=C32)cc1 |  |  |  |  | 0.2
11 | C[C@@H]1C[C@H]2[C@@H]3CCC4=CC(=O)CCC4=C3[C@@H](c3ccc(-c4ccnnc4)cc3)C[C@]2(C)[C@H]1C(=O)C1CC1 | 0.36 | 3.64 | 37 | 51 | 
12 | C[C@@H]1C[C@H]2[C@@H]3CCC4=CC(=O)CCC4=C3[C@@H](c3ccc(-c4ccc(F)nc4)cc3)C[C@]2(C)[C@H]1C(=O)C1CC1 |  | 8.48 | 50 | 51 | 

Results, then the compound that gave them:

Row | EC50 [1] [nM] | IC50 [2] [nM] | Efficacy [3] [%] | Efficacy [4] [%] | IC50 [5] [nM] | SMILES
13 | > 100 | 0.2 | 100 |  |  | CC(=O)O[C@]1(C(C)=O)CC[C@H]2[C@@H]3CCC4=CC(=O)CCC4=C3[C@@H](c3ccc(N(C)C)cc3)C[C@@]21C [ULIPRISTAL ACETATE]
14 |  | 0.13 | 58 | 38 |  | C[C@]12C[C@H](c3ccc(-c4cccnc4)cc3)C3=C4CCC(=O)C=C4CC[C@H]3[C@@H]1CC[C@]2(C)C(=O)C1CC1
15 |  | 0.61 | 38 | 47 |  | C=C[C@@H]1C[C@H]2[C@@H]3CCC4=CC(=O)CCC4=C3[C@@H](c3ccc(-c4cccnc4)cc3)C[C@]2(C)[C@H]1C(=O)C1CC1
16 |  | 0.43 | 57 | 28 |  | COc1ccc(-c2ccc([C@H]3C[C@]4(C)[C@@H](C(=O)C5CC5)CC[C@H]4[C@@H]4CCC5=CC(=O)CCC5=C43)cc2)cn1
17 |  | 0.47 | 43 | 47 |  | C[C@@H]1C[C@H]2[C@@H]3CCC4=CC(=O)CCC4=C3[C@@H](c3ccc(-c4ccc(Cl)nc4)cc3)C[C@]2(C)[C@H]1C(=O)C1CC1
18 |  | 0.63 | 59 | 42 |  | COc1ccc(-c2ccc([C@H]3C[C@@]4(C)[C@@H](C[C@@H](C)[C@@H]4C(=O)C4CC4)[C@@H]4CCC5=CC(=O)CCC5=C43)cc2)cn1
19 |  | 0.27 | 46 | 49 |  | C[C@@H]1C[C@H]2[C@@H]3CCC4=CC(=O)CCC4=C3[C@@H](c3ccc(-c4cccnc4)cc3)C[C@]2(C)[C@H]1C(=O)C1CC1
20 | 0.15 | 0.55 | 62 | 20 |  | COc1ccc(-c2ccc([C@H]3C[C@@]4(C)[C@@H](CCC45CCCC5=O)[C@@H]4CCC5=CC(=O)CCC5=C43)cc2)cn1 (stereo partly drawn)
21 |  | 0.6 | 53 | 34 |  | CC[C@@H]1C[C@H]2[C@@H]3CCC4=CC(=O)CCC4=C3[C@@H](c3ccc(-c4cccnc4)cc3)C[C@]2(C)[C@H]1C(=O)C1CC1
22 | 0.29 | 0.33 | 71 | 17 |  | C[C@]12C[C@H](c3ccc(-c4cccnc4)cc3)C3=C4CCC(=O)C=C4CC[C@H]3[C@@H]1CCC21CCCC1=O (stereo partly drawn)
23 | > 100 | 0.2 | 97 |  |  | COC[C@]1(OC)CC[C@H]2[C@@H]3CCC4=CC(=O)CCC4=C3[C@@H](c3ccc(/C=N/O)cc3)C[C@@]21C [ASOPRISNIL]
